Measurements: ChEMBL document CHEMBL1143847, “Competitive inhibitors of the CphA metallo-beta-lactamase from Aeromonas hydrophila” (Antimicrob Agents Chemother, 2007)

Legend:
[1] = target: Metallo beta-lactamase (Pseudomonas aeruginosa) (UniProt Q6TUJ4); assay: Inhibition of Pseudomonas aeruginosa 101/1477 metallo beta lactamase IMP1 expressed in Escherichia coli assessed as residual enzyme activity at 100 uM in absence of zinc
[2] = target: Metallo beta-lactamase (Pseudomonas aeruginosa) (UniProt Q6TUJ4); assay: Inhibition of Pseudomonas aeruginosa 101/1477 metallo beta lactamase IMP1 expressed in Escherichia coli assessed as residual enzyme activity at 100 uM in presence of zinc chloride
How it was run: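 IMP-1 at 0.03–0.7 nM was preincubated 30 min at room temperature with 100 μM inhibitor in 20 mM HEPES pH 7.0 with 20 μg/ml BSA plus 100 μM ZnCl2. The reaction was then started with 100 μM imipenem. The initial rate of three samples was taken as mean percent of the rate without inhibitor ± SD.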

Bacillus cereus = assay: Inhibition of Bacillus cereus metallo beta lactamase Bc2 assessed as residual enzyme activity at 100 uM
[3] = Inhibition of metallo beta lactamase VIM2 assessed as residual enzyme activity at 100 uM
[4] = Inhibition of metallo beta lactamase VIM4 assessed as residual enzyme activity at 100 uM
[5] = target: Beta-lactamase L1 (Stenotrophomonas maltophilia) (UniProt P52700); assay: Inhibition of Stenotrophomonas maltophilia metallo beta lactamase L1 assessed as residual enzyme activity at 100 uM
Beta-lactamase L1 (Stenotrophomonas maltophilia), sequence (P52700 34-290 limits assumed): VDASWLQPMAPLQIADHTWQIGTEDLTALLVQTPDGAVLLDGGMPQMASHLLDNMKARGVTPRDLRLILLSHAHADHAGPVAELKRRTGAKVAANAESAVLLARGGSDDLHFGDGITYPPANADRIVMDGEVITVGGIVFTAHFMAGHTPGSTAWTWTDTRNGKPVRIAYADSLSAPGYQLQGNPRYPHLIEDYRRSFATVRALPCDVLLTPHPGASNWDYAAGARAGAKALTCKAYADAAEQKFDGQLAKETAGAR

Fluoribacter gormanii = assay: Inhibition of Legionella gormani beta lactamase metallo FEZ1 expressed in Escherichia coli assessed as residual enzyme activity at 100 uM
How it was run: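 Purified enzyme (0.03–0.7 nM) in 20 mM HEPES pH 7.0 with 20 μg/ml BSA was preincubated 30 min at room temperature with 100 μM inhibitor, diluted from 10 mM DMSO stock. Nitrocefin (100 μM) was then added and the initial hydrolysis rate measured. Residual activity is the mean (±SD) of three samples as percent of the uninhibited rate.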

[6] = target: Beta-lactamase (Aeromonas hydrophila) (UniProt Q44079); assay: Ratio of Kcat to Km for Aeromonas hydrophila beta lactamase CphA at pH 7.0
Beta-lactamase (Aeromonas hydrophila), sequence (Q44079 as listed by the source): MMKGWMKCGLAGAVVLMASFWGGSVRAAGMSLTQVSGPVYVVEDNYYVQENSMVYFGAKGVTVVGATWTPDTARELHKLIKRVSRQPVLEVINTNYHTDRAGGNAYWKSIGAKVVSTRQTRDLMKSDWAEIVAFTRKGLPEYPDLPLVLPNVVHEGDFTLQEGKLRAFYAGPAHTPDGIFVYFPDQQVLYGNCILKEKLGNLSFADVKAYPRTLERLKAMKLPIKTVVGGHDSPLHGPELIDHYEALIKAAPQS
How it was run: (§1)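 Wild-type CphA kinetics with imipenem as substrate, measured in a mixed buffer adjusted to the stated pH with HCl or NaOH. The buffer held 40 mM sodium acetate, 20 mM each of cacodylate, MOPS, TAPS, CHES and CAPS, and 20 μg/ml BSA. Runs were at 30°C in thermostatted cells. Km and kcat came from initial rates. At pH 10 only kcat/Km was taken, because imipenem hydrolyses spontaneously.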

[7] = target: Beta-lactamase (Aeromonas hydrophila) (UniProt Q44079); assay: Ratio of Kcat to Km for Aeromonas hydrophila beta lactamase CphA at pH 8.0; how it was run: as §1
[8] = target: Beta-lactamase (Aeromonas hydrophila) (UniProt Q44079); assay: Ratio of Kcat to Km for Aeromonas hydrophila beta lactamase CphA at pH 9.0; how it was run: as §1
[9] = target: Beta-lactamase (Aeromonas hydrophila) (UniProt Q44079); assay: Ratio of Kcat to Km for Aeromonas hydrophila beta lactamase CphA at pH 10.0; how it was run: as §1

Metallo beta-lactamase (Pseudomonas aeruginosa), sequence (Q6TUJ4 as listed by the source): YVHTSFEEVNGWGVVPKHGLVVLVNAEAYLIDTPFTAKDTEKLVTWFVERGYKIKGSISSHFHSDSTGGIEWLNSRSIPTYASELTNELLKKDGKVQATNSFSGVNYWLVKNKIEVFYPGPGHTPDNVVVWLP

Row | SMILES | Activity [1] [%] | Activity [2] [%] | Activity (Bacillus cereus) [%] | Activity [3] [%] | Activity [4] [%] | Activity [5] [%] | Activity (Fluoribacter gormanii) [%] | Ratio [6] [µM⁻¹ s⁻¹] | Ratio [7] [µM⁻¹ s⁻¹] | Ratio [8] [µM⁻¹ s⁻¹] | Ratio [9] [µM⁻¹ s⁻¹]
1 | O=C(O)c1cccc(C(=O)O)n1 | 2 | 72 | 95 | 96 | 88 | 92 | 77 |  |  |  | 
2 | O=C(O)c1ccccn1 | 31 | 54 | 95 | 80 | 59 | 29 | 62 |  |  |  | 
3 | CC(O)[C@H]1C(=O)N2C(C(=O)O)=C(SCCNC=N)C[C@H]12 (single isomer, unassigned) |  |  |  |  |  |  |  | 1.8 | 1.7 | 0.78 | 0.44
4 | O=C(O)c1ccc(C(=O)O)nc1 | 99 | 81 | 99 | 97 | 97 | 94 | 80 |  |  |  | 
5 | O=C(O)c1ccnc(C(=O)O)c1 | 94 | 78 | 97 | 98 | 90 | 78 | 65 |  |  |  | 
6 | O=C(O)c1ccncc1C(=O)O | 91 | 88 | 97 | 92 | 100 | 97 | 93 |  |  |  | 
7 | O=C(O)c1cccnc1C(=O)O | 89 | 67 | 98 | 106 | 73 | 93 | 62 |  |  |  | 
